# Data: ChEMBL document CHEMBL1909556, “Synthesis and properties of novel 2'-O-alkoxymethyl-modified nucleic acids” (Bioorg Med Chem Lett, 2011)
# The source made the active and inactive calls. The rule behind the calls is not given here.
# How the values were obtained:
# Nucleic Acid [1] = assay: Binding affinity to A12 RNA assessed as change in melting temperature at 2 uM compound at pH 7; format: nucleic-acid assay
# [2] = Nuclease stability of compound assessed as snake venom phosphodiesterase-mediated degradation at 10 uM after 2 hrs by RP-HPLC analysis; format: physicochemical
# Outline: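 Snake venom phosphodiesterase digestion at 4 × 10^-4 units/ml of 10 μM oligoribonucleotide for 2 h. Buffer was 50 mM Tris-HCl pH 8.5 with 72 mM NaCl and 14 mM MgCl2. The degradation ratio was estimated by reversed-phase HPLC.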
# Nucleic Acid [3] = assay: Binding affinity to dA12 DNA assessed as change in melting temperature at 2 uM compound at pH 7; format: nucleic-acid assay
Structure (SMILES),ΔTm (Nucleic Acid [1]) [°C],Stability [2],Activity (Nucleic Acid [3])
O=c1ccn([C@@H]2O[C@H](COP(=O)(O)O[C@H]3[C@@H](O)[C@H](n4ccc(=O)[nH]c4=O)O[C@@H]3COP(=O)(O)O[C@H]3[C@@H](O)[C@H](n4ccc(=O)[nH]c4=O)O[C@@H]3COP(=O)(O)O[C@H]3[C@@H](O)[C@H](n4ccc(=O)[nH]c4=O)O[C@@H]3COP(=O)(O)O[C@H]3[C@@H](O)[C@H](n4ccc(=O)[nH]c4=O)O[C@@H]3COP(=O)(O)O[C@H]3[C@@H](O)[C@H](n4ccc(=O)[nH]c4=O)O[C@@H]3COP(=O)(O)O[C@H]3[C@@H](O)[C@H](n4ccc(=O)[nH]c4=O)O[C@@H]3COP(=O)(O)O[C@H]3[C@@H](O)[C@H](n4ccc(=O)[nH]c4=O)O[C@@H]3COP(=O)(O)O[C@H]3[C@@H](O)[C@H](n4ccc(=O)[nH]c4=O)O[C@@H]3COP(=O)(O)O[C@H]3[C@@H](O)[C@H](n4ccc(=O)[nH]c4=O)O[C@@H]3COP(=O)(O)O[C@H]3[C@@H](O)[C@H](n4ccc(=O)[nH]c4=O)O[C@@H]3COP(=O)(O)O[C@H]3[C@@H](O)[C@H](n4ccc(=O)[nH]c4=O)O[C@@H]3CO)[C@@H](O)[C@H]2O)c(=O)[nH]1,0,,
O=c1ccn([C@@H]2O[C@H](COP(=O)(O)O[C@H]3[C@@H](OCOCC(Cl)Cl)[C@H](n4ccc(=O)[nH]c4=O)O[C@@H]3COP(=O)(O)O[C@H]3[C@@H](OCOCC(Cl)Cl)[C@H](n4ccc(=O)[nH]c4=O)O[C@@H]3COP(=O)(O)O[C@H]3[C@@H](OCOCC(Cl)Cl)[C@H](n4ccc(=O)[nH]c4=O)O[C@@H]3COP(=O)(O)O[C@H]3[C@@H](OCOCC(Cl)Cl)[C@H](n4ccc(=O)[nH]c4=O)O[C@@H]3COP(=O)(O)O[C@H]3[C@@H](OCOCC(Cl)Cl)[C@H](n4ccc(=O)[nH]c4=O)O[C@@H]3COP(=O)(O)O[C@H]3[C@@H](OCOCC(Cl)Cl)[C@H](n4ccc(=O)[nH]c4=O)O[C@@H]3COP(=O)(O)O[C@H]3[C@@H](OCOCC(Cl)Cl)[C@H](n4ccc(=O)[nH]c4=O)O[C@@H]3COP(=O)(O)O[C@H]3[C@@H](OCOCC(Cl)Cl)[C@H](n4ccc(=O)[nH]c4=O)O[C@@H]3COP(=O)(O)O[C@H]3[C@@H](OCOCC(Cl)Cl)[C@H](n4ccc(=O)[nH]c4=O)O[C@@H]3COP(=O)(O)O[C@H]3[C@@H](OCOCC(Cl)Cl)[C@H](n4ccc(=O)[nH]c4=O)O[C@@H]3COP(=O)(O)O[C@H]3[C@@H](OCOCC(Cl)Cl)[C@H](n4ccc(=O)[nH]c4=O)O[C@@H]3CO)[C@@H](O)[C@H]2OCOCC(Cl)Cl)c(=O)[nH]1,10.8,Unstable,inactive
O=c1ccn([C@@H]2O[C@H](COP(=O)(O)O[C@H]3[C@@H](OCOCC(F)F)[C@H](n4ccc(=O)[nH]c4=O)O[C@@H]3COP(=O)(O)O[C@H]3[C@@H](OCOCC(F)F)[C@H](n4ccc(=O)[nH]c4=O)O[C@@H]3COP(=O)(O)O[C@H]3[C@@H](OCOCC(F)F)[C@H](n4ccc(=O)[nH]c4=O)O[C@@H]3COP(=O)(O)O[C@H]3[C@@H](OCOCC(F)F)[C@H](n4ccc(=O)[nH]c4=O)O[C@@H]3COP(=O)(O)O[C@H]3[C@@H](OCOCC(F)F)[C@H](n4ccc(=O)[nH]c4=O)O[C@@H]3COP(=O)(O)O[C@H]3[C@@H](OCOCC(F)F)[C@H](n4ccc(=O)[nH]c4=O)O[C@@H]3COP(=O)(O)O[C@H]3[C@@H](OCOCC(F)F)[C@H](n4ccc(=O)[nH]c4=O)O[C@@H]3COP(=O)(O)O[C@H]3[C@@H](OCOCC(F)F)[C@H](n4ccc(=O)[nH]c4=O)O[C@@H]3COP(=O)(O)O[C@H]3[C@@H](OCOCC(F)F)[C@H](n4ccc(=O)[nH]c4=O)O[C@@H]3COP(=O)(O)O[C@H]3[C@@H](OCOCC(F)F)[C@H](n4ccc(=O)[nH]c4=O)O[C@@H]3COP(=O)(O)O[C@H]3[C@@H](OCOCC(F)F)[C@H](n4ccc(=O)[nH]c4=O)O[C@@H]3CO)[C@@H](O)[C@H]2OCOCC(F)F)c(=O)[nH]1,3.5,,
CCOCO[C@@H]1[C@H](O)[C@@H](COP(=O)(O)O[C@H]2[C@@H](OCOCC)[C@H](n3ccc(=O)[nH]c3=O)O[C@@H]2COP(=O)(O)O[C@H]2[C@@H](OCOCC)[C@H](n3ccc(=O)[nH]c3=O)O[C@@H]2COP(=O)(O)O[C@H]2[C@@H](OCOCC)[C@H](n3ccc(=O)[nH]c3=O)O[C@@H]2COP(=O)(O)O[C@H]2[C@@H](OCOCC)[C@H](n3ccc(=O)[nH]c3=O)O[C@@H]2COP(=O)(O)O[C@H]2[C@@H](OCOCC)[C@H](n3ccc(=O)[nH]c3=O)O[C@@H]2COP(=O)(O)O[C@H]2[C@@H](OCOCC)[C@H](n3ccc(=O)[nH]c3=O)O[C@@H]2COP(=O)(O)O[C@H]2[C@@H](OCOCC)[C@H](n3ccc(=O)[nH]c3=O)O[C@@H]2COP(=O)(O)O[C@H]2[C@@H](OCOCC)[C@H](n3ccc(=O)[nH]c3=O)O[C@@H]2COP(=O)(O)O[C@H]2[C@@H](OCOCC)[C@H](n3ccc(=O)[nH]c3=O)O[C@@H]2COP(=O)(O)O[C@H]2[C@@H](OCOCC)[C@H](n3ccc(=O)[nH]c3=O)O[C@@H]2COP(=O)(O)O[C@H]2[C@@H](OCOCC)[C@H](n3ccc(=O)[nH]c3=O)O[C@@H]2CO)O[C@H]1n1ccc(=O)[nH]c1=O,-2.5,Unstable,
O=c1ccn([C@@H]2O[C@H](COP(=O)(O)O[C@H]3[C@@H](OCOCCCl)[C@H](n4ccc(=O)[nH]c4=O)O[C@@H]3COP(=O)(O)O[C@H]3[C@@H](OCOCCCl)[C@H](n4ccc(=O)[nH]c4=O)O[C@@H]3COP(=O)(O)O[C@H]3[C@@H](OCOCCCl)[C@H](n4ccc(=O)[nH]c4=O)O[C@@H]3COP(=O)(O)O[C@H]3[C@@H](OCOCCCl)[C@H](n4ccc(=O)[nH]c4=O)O[C@@H]3COP(=O)(O)O[C@H]3[C@@H](OCOCCCl)[C@H](n4ccc(=O)[nH]c4=O)O[C@@H]3COP(=O)(O)O[C@H]3[C@@H](OCOCCCl)[C@H](n4ccc(=O)[nH]c4=O)O[C@@H]3COP(=O)(O)O[C@H]3[C@@H](OCOCCCl)[C@H](n4ccc(=O)[nH]c4=O)O[C@@H]3COP(=O)(O)O[C@H]3[C@@H](OCOCCCl)[C@H](n4ccc(=O)[nH]c4=O)O[C@@H]3COP(=O)(O)O[C@H]3[C@@H](OCOCCCl)[C@H](n4ccc(=O)[nH]c4=O)O[C@@H]3COP(=O)(O)O[C@H]3[C@@H](OCOCCCl)[C@H](n4ccc(=O)[nH]c4=O)O[C@@H]3COP(=O)(O)O[C@H]3[C@@H](OCOCCCl)[C@H](n4ccc(=O)[nH]c4=O)O[C@@H]3CO)[C@@H](O)[C@H]2OCOCCCl)c(=O)[nH]1,11,Unstable,inactive
N#CCCOCO[C@@H]1[C@H](O)[C@@H](COP(=O)(O)O[C@H]2[C@@H](OCOCCC#N)[C@H](n3ccc(=O)[nH]c3=O)O[C@@H]2COP(=O)(O)O[C@H]2[C@@H](OCOCCC#N)[C@H](n3ccc(=O)[nH]c3=O)O[C@@H]2COP(=O)(O)O[C@H]2[C@@H](OCOCCC#N)[C@H](n3ccc(=O)[nH]c3=O)O[C@@H]2COP(=O)(O)O[C@H]2[C@@H](OCOCCC#N)[C@H](n3ccc(=O)[nH]c3=O)O[C@@H]2COP(=O)(O)O[C@H]2[C@@H](OCOCCC#N)[C@H](n3ccc(=O)[nH]c3=O)O[C@@H]2COP(=O)(O)O[C@H]2[C@@H](OCOCCC#N)[C@H](n3ccc(=O)[nH]c3=O)O[C@@H]2COP(=O)(O)O[C@H]2[C@@H](OCOCCC#N)[C@H](n3ccc(=O)[nH]c3=O)O[C@@H]2COP(=O)(O)O[C@H]2[C@@H](OCOCCC#N)[C@H](n3ccc(=O)[nH]c3=O)O[C@@H]2COP(=O)(O)O[C@H]2[C@@H](OCOCCC#N)[C@H](n3ccc(=O)[nH]c3=O)O[C@@H]2COP(=O)(O)O[C@H]2[C@@H](OCOCCC#N)[C@H](n3ccc(=O)[nH]c3=O)O[C@@H]2COP(=O)(O)O[C@H]2[C@@H](OCOCCC#N)[C@H](n3ccc(=O)[nH]c3=O)O[C@@H]2CO)O[C@H]1n1ccc(=O)[nH]c1=O,2.8,Stable,
O=c1ccn([C@@H]2O[C@H](COP(=O)(O)O[C@H]3[C@@H](OCOCC(F)(F)F)[C@H](n4ccc(=O)[nH]c4=O)O[C@@H]3COP(=O)(O)O[C@H]3[C@@H](OCOCC(F)(F)F)[C@H](n4ccc(=O)[nH]c4=O)O[C@@H]3COP(=O)(O)O[C@H]3[C@@H](OCOCC(F)(F)F)[C@H](n4ccc(=O)[nH]c4=O)O[C@@H]3COP(=O)(O)O[C@H]3[C@@H](OCOCC(F)(F)F)[C@H](n4ccc(=O)[nH]c4=O)O[C@@H]3COP(=O)(O)O[C@H]3[C@@H](OCOCC(F)(F)F)[C@H](n4ccc(=O)[nH]c4=O)O[C@@H]3COP(=O)(O)O[C@H]3[C@@H](OCOCC(F)(F)F)[C@H](n4ccc(=O)[nH]c4=O)O[C@@H]3COP(=O)(O)O[C@H]3[C@@H](OCOCC(F)(F)F)[C@H](n4ccc(=O)[nH]c4=O)O[C@@H]3COP(=O)(O)O[C@H]3[C@@H](OCOCC(F)(F)F)[C@H](n4ccc(=O)[nH]c4=O)O[C@@H]3COP(=O)(O)O[C@H]3[C@@H](OCOCC(F)(F)F)[C@H](n4ccc(=O)[nH]c4=O)O[C@@H]3COP(=O)(O)O[C@H]3[C@@H](OCOCC(F)(F)F)[C@H](n4ccc(=O)[nH]c4=O)O[C@@H]3COP(=O)(O)O[C@H]3[C@@H](OCOCC(F)(F)F)[C@H](n4ccc(=O)[nH]c4=O)O[C@@H]3CO)[C@@H](O)[C@H]2OCOCC(F)(F)F)c(=O)[nH]1,4.5,,
O=c1ccn([C@@H]2O[C@H](COP(=O)(O)O[C@H]3[C@@H](OCOCC(Cl)(Cl)Cl)[C@H](n4ccc(=O)[nH]c4=O)O[C@@H]3COP(=O)(O)O[C@H]3[C@@H](OCOCC(Cl)(Cl)Cl)[C@H](n4ccc(=O)[nH]c4=O)O[C@@H]3COP(=O)(O)O[C@H]3[C@@H](OCOCC(Cl)(Cl)Cl)[C@H](n4ccc(=O)[nH]c4=O)O[C@@H]3COP(=O)(O)O[C@H]3[C@@H](OCOCC(Cl)(Cl)Cl)[C@H](n4ccc(=O)[nH]c4=O)O[C@@H]3COP(=O)(O)O[C@H]3[C@@H](OCOCC(Cl)(Cl)Cl)[C@H](n4ccc(=O)[nH]c4=O)O[C@@H]3COP(=O)(O)O[C@H]3[C@@H](OCOCC(Cl)(Cl)Cl)[C@H](n4ccc(=O)[nH]c4=O)O[C@@H]3COP(=O)(O)O[C@H]3[C@@H](OCOCC(Cl)(Cl)Cl)[C@H](n4ccc(=O)[nH]c4=O)O[C@@H]3COP(=O)(O)O[C@H]3[C@@H](OCOCC(Cl)(Cl)Cl)[C@H](n4ccc(=O)[nH]c4=O)O[C@@H]3COP(=O)(O)O[C@H]3[C@@H](OCOCC(Cl)(Cl)Cl)[C@H](n4ccc(=O)[nH]c4=O)O[C@@H]3COP(=O)(O)O[C@H]3[C@@H](OCOCC(Cl)(Cl)Cl)[C@H](n4ccc(=O)[nH]c4=O)O[C@@H]3COP(=O)(O)O[C@H]3[C@@H](OCOCC(Cl)(Cl)Cl)[C@H](n4ccc(=O)[nH]c4=O)O[C@@H]3CO)[C@@H](O)[C@H]2OCOCC(Cl)(Cl)Cl)c(=O)[nH]1,-0.8,Unstable,
